Laboratory results: ChEMBL document CHEMBL1124534, “Synthesis, mechanism of action, and biological evaluation of mitosenes” (1989)
Converted amounts (≈) assume the structure as drawn.

Legend:
Mus musculus [1] = assay: Mean relative body weight change of treated / mean relative body weight change of control when compound (6 mg/kg/day) administered to inhibit growth of human tumor xenograft GXF 97 was reported at day 28 in nude mice; assay type: functional
Procedure, shortened: (§1)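 GXF 97 xenograft grown subcutaneously in nude mice for 24 days, then randomized; ip dosing began 1 day later, given on days 1-4, with 4-5 mice per group. Read-out is mean relative body weight change of treated divided by mean relative body weight change of controls, in %.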

A204 = assay: In vitro antitumor activity against A204 rhabdomyosarcoma tumor cell line was determined; assay type: functional; settings: Homo sapiens, read-out: ID50 (the source's name)
Procedure, shortened: (§2)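 Cell growth inhibition in vitro measured by the PIT method, with mitomycin C as positive reference.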

Mus musculus [2] = assay: Percent T/C ([…]) for antitumor activity against P388 Leukemia in CD2 mice at fractioned dose treatment of 2.5 mg/kg; assay type: functional
Procedure, shortened: (§3)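 Mouse P388 leukemia model. Drugs were given intraperitoneally, either as a single injection or once daily for 9 consecutive days (fractioned schedule). Outcomes were median survival time in days, %T/C, and % body weight change.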

Mus musculus [3] = assay: Relative tumor size on day 28 was reported when compound (6 mg/kg/day) administered to inhibit growth of human tumor xenograft GXF 97 in nude mice; assay type: functional
Procedure, shortened: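 GXF 97 human gastric xenograft grown subcutaneously in nude mice for 24 days, then mice randomized; treatment began 1 day later. Fractioned ip injections on days 1-4, or single iv injection on day 1; 4-5 mice per group. Tumor size from length and width; relative tumor size (% of controls) read at day 28.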

Mus musculus [4] = assay: Compound ((12.5 mg/Kg) was evaluated in vivo for antitumor activity against MAC 16 in female NMRI mice on day 4 and ratio of tumor weight of treated to that of control was determined; assay type: functional
Mus musculus [5] = assay: Percent change in body weight [(day 6 - day 1)/ day 1] when P388 Leukemic CD2 mice were treated with a compound (6 mg/kg); assay type: functional
Mus musculus [6] = assay: Body wieght treated/body weight untreated controls of compound (12.5 mg/kg) was evaluated in vivo for antitumor activity against MAC 16 in female NMRI mice on day 12; assay type: functional
Mus musculus [7] = assay: Percent T/C ([…]) for antitumor activity against P388 Leukemia in CD2 mice at fractioned dose treatment of 1.5 mg/Kg; assay type: functional; procedure, shortened: as §3
Mus musculus [8] = assay: Percentage change in body weight [(day 6 - day 1)/ day 1] for antitumor activity against P388 Leukemia in CD2 mice at fractioned dose treatment of 8 mg/Kg; assay type: functional; settings: in the assay text read “single dose treatment” for “fractioned dose treatment”; procedure, shortened: as §3
Mus musculus [9] = assay: Percentage change in body weight [(day 6 - day 1)/ day 1] for antitumor activity against P388 Leukemia in CD2 mice at fractioned dose treatment of 2.5 mg/kg; assay type: functional; procedure, shortened: as §3
Mus musculus [10] = assay: Compound (12.5 mg/Kg) was evaluated in vivo for antitumor activity against MAC 16 in female NMRI mice on day 12 and ratio of tumor weight of treated to that of control was determined; assay type: functional
WiDr = assay: In vitro antitumor activity against WiDr colon carcinoma tumor cell line was determined; assay type: functional; settings: Homo sapiens, read-out: ID50 (the source's name); procedure, shortened: as §2
Mus musculus [11] = assay: Ability of intraperitoneally administered compound (6 mg/kg/day) to inhibit growth of human tumor xenograft GXF 97 was assessed on day 28 in nude mice; assay type: functional
Procedure, shortened: (§4)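 GXF 97 human gastric xenograft grown subcutaneously in nude mice for 24 days, then randomized; dosing began 1 day later as ip injections on days 1-4. Groups had 4-5 mice. Tumor length and width were measured. %T/C = median relative tumor size of treated / median relative tumor size of controls.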

Mus musculus [12] = assay: Median survival time in days for antitumor activity against P388 Leukemia in CD2 mice at fractioned dose treatment of 2.5 mg/kg; assay type: functional
Procedure, shortened: (§5)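 P388 leukemia-bearing mice were dosed intraperitoneally once daily for 9 consecutive days (fractioned schedule). The read-out was median survival time in days, reported alongside %T/C and % body weight change.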

Mus musculus [13] = assay: Ability of intraperitoneally administered compound (6 mg/kg/day) to inhibit growth of human tumor xenograft GXF 97 was assessed on day 14 in nude mice; assay type: functional; procedure, shortened: as §4
Mus musculus [14] = assay: Compound (10 mg/Kg) was evaluated in vivo for antitumor activity against MAC 13 in female NMRI mice on day 2 and ratio of tumor weight of treated to that of control was determined
Mus musculus [15] = assay: Percent T/C ([…]) for antitumor activity against P388 Leukemia in CD2 mice at fractioned dose treatment of 8 mg/Kg; assay type: functional; settings: in the assay text read “single dose” for “fractioned dose”; procedure, shortened: as §3
Mus musculus [16] = assay: Percent T/C ([…]) for antitumor activity against P388 Leukemia in CD2 mice at a single dose treatment of 6 mg/kg; assay type: functional
Procedure, shortened: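 P388 leukemia mice given a single intraperitoneal injection. Median survival time (days) and body weight change were recorded. %T/C was derived from the survival of treated versus control mice.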

Mus musculus [17] = assay: Body wieght treated/body weight untreated controls of compound (12.5 mg/kg) was evaluated in vivo for antitumor activity against MAC 16 in female NMRI mice on day 4; assay type: functional
Mus musculus [18] = assay: Ability of intraperitoneally administered compound (6 mg/kg/day) to inhibit growth of human tumor xenograft GXF 97 was assessed on day 21 in nude mice; assay type: functional; procedure, shortened: as §4
L1210 = assay: In vitro antitumor activity against L1210 lymphocytic leukemia tumor cell line was determined; assay type: functional; settings: Mus musculus, read-out: ID50 (the source's name)
Procedure, shortened: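 Inhibition of L1210 leukemia colony formation in vitro, with mitomycin C as positive reference.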

Mus musculus [19] = assay: Mean relative body weight change of treated / mean relative body weight change of control when compound (6 mg/kg/day) administered to inhibit growth of human tumor xenograft GXF 97 was reported at day 14 in nude mice; assay type: functional; procedure, shortened: as §1
Mus musculus [20] = assay: Median survival time in days for antitumor activity against P388 Leukemia in CD2 mice at fractioned dose treatment of 1.5 mg/Kg; assay type: functional; procedure, shortened: as §5
Mus musculus [21] = assay: Percentage change in body weight [(day 6 - day 1)/ day 1] for antitumor activity against P388 Leukemia in CD2 mice at fractioned dose treatment of 1.5 mg/Kg; assay type: functional; procedure, shortened: as §3
Mus musculus [22] = assay: Percent inhibition of compound (10 mg/Kg) was evaluated in vivo for antitumor activity against MAC 13 in female NMRI mice on day 2; assay type: functional
Procedure, shortened: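 MAC 13 in female NMRI mice. Drugs were given in arachis oil BP by ip route on day 2 or day 29. % inhibition was derived from treated/untreated control tumor weight (volume); a negative value indicates stimulation.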

Mus musculus [23] = assay: Median survival time in days for antitumor activity against P388 Leukemia in CD2 mice at a single dose treatment of 6 mg/kg; assay type: functional
Procedure, shortened: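 P388 leukemia-bearing mice were given one intraperitoneal injection. The read-out was median survival time in days, reported alongside %T/C and % body weight change.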

Mus musculus [24] = assay: Median survival time in days for antitumor activity against P388 Leukemia in CD2 mice at single dose treatment of 8 mg/Kg
Mus musculus [25] = assay: Mean relative body weight change of treated / mean relative body weight change of control when compound (6 mg/kg/day) administered to inhibit growth of human tumor xenograft GXF 97 was reported at day 21 in nude mice; assay type: functional; procedure, shortened: as §1

`COC1=C(C)C(=O)c2c(c(COC(C)=O)c3n2CCC3OC(C)=O)C1=O` (stereo not drawn) was tested, and the BWC (Mus musculus [1]) was 74.1%, the IC50 (A204) was 0.001 µg/mL (≈ 0.00277 µM) and the T/C (Mus musculus [2]) was 150%. For the same molecule, the “Relative TS” value (Mus musculus [3]) was 26.2%, the T/C (Mus musculus [4]) was 102% and the BWC (Mus musculus [5]) was -4.7%. It also gave a BW (Mus musculus [6]) of 78%, a T/C (Mus musculus [7]) of 141% and a BWC (Mus musculus [8]) of -7.1%. The BWC (Mus musculus [9]) was 2%, the T/C (Mus musculus [10]) was 120% and the IC50 (WiDr) was 0.01 µg/mL (≈ 0.0277 µM). It also gave a T/C (Mus musculus [11]) of 3.9%, an MST (Mus musculus [12]) of 16.5 days and a T/C (Mus musculus [13]) of 16.8%. It also gave a T/C (Mus musculus [14]) of 73%, a T/C (Mus musculus [15]) of 82% and a T/C (Mus musculus [16]) of 118%. It also gave a BW (Mus musculus [17]) of 105%, a T/C (Mus musculus [18]) of 5.9% and an IC50 (L1210) of 0.14 µg/mL (≈ 0.387 µM). For the same molecule, the BWC (Mus musculus [19]) was 71%, the MST (Mus musculus [20]) was 15.5 days and the BWC (Mus musculus [21]) was 8.3%. It also gave an I (Mus musculus [22]) of 27%, an MST (Mus musculus [23]) of 13 days and an MST (Mus musculus [24]) of 9 days. It also gave a BWC (Mus musculus [25]) of 73.5%.
